Assay results from ChEMBL document CHEMBL1649062, “Integration of lead optimization with crystallography for a membrane-bound ion channel target: discovery of a new class of AMPA receptor positive allosteric modulators” (J Med Chem, 2011).
Values after ≈ are worked out from the molar mass of the structure shown.

How the values were obtained:
[1] = in vivo; settings: Sprague-Dawley, rat, po, 3 mg/kg
[2] = Volume of distribution at steady state in Sprague-Dawley rat at 2.5 mg/kg, iv and 3 mg/kg, po; assay type: ADME, organism-based; settings: in vivo, read-out: Vdss
Summary of the method: (§1)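 Male animals, n = 3 per species, given single iv and oral doses: Sprague-Dawley rat 2.5 iv / 3 po mg/kg; beagle dog 0.25 / 0.5; Göttingen minipig 0.5 / 1; cynomolgus monkey 0.25 / 1. Blood sampled; Vss from iv; bioavailability and Vss as mean [range]; Tmax as median [range].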

[3] = target: Glutamate receptor 2 (Rattus norvegicus) (UniProt P19491); assay: Allosteric modulation of GluA2 receptor flip isoform in rat hippocampal neuron at 10 nM by whole cell patch-clamp electrophysiology; settings: Hippocampus
Chain of Glutamate receptor 2 (Rattus norvegicus) (P19491 whole entry, canonical isoform): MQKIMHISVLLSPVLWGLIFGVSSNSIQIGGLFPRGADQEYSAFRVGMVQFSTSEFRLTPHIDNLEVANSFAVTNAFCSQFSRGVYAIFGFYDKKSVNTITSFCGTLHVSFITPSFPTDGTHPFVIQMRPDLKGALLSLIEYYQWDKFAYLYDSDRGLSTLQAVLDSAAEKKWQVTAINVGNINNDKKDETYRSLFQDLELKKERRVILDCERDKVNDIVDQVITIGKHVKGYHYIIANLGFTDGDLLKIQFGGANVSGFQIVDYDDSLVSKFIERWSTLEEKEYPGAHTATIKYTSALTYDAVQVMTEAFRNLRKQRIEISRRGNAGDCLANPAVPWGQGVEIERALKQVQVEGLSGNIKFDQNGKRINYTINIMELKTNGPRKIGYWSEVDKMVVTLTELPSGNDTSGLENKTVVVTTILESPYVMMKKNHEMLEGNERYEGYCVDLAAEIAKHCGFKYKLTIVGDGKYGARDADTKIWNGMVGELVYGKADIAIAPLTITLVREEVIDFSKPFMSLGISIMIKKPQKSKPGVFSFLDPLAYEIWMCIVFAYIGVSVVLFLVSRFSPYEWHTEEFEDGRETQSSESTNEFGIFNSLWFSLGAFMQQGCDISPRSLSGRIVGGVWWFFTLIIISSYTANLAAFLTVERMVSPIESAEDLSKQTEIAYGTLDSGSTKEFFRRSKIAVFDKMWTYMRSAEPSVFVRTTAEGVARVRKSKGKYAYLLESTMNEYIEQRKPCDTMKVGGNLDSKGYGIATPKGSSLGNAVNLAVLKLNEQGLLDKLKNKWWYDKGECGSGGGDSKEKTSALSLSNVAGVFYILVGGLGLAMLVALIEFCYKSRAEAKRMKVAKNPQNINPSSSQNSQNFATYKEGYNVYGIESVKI
Summary of the method: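 Rat cultured hippocampal neurons; 30 μM AMPA applied for 2 s, with compound co-applied at 10 nM or 10 μM. Read-out is the increase in charge transfer, taken as the area under the current curve.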

[4] = Oral bioavailability in Gottingen minipig at 1 mg/kg; assay type: ADME, organism-based, Sus scrofa; settings: pig, in vivo
Summary of the method: as §1

[5] = tested on: Brain; assay: Drug level in Lister Hooded rat assessed per gram of tissue at 3 mg/kg, ip; assay type: ADME, organism-based; parameters: dose 3 mg/kg, route intraperitoneal; settings: in vivo
Summary of the method: (§2)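 Male Lister Hooded rats (n = 9-12/group) tested for reversal of a 24 h delay-induced deficit in novel object recognition. Significant doses flagged. Brain concentrations measured in the study animals at the end of the test.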

[6] = Distribution coefficient, log D of the compound; assay type: physicochemical; settings: octanol/water
[7] = Tmax in Swiss Beagle dog at 0.5 mg/kg, po; assay type: ADME, organism-based, Canis lupus familiaris; parameters: dose 0.5 mg/kg, route oral; settings: in vivo
Summary of the method: as §1

[8] = Plasma protein binding in rat at 3 mg/kg, po; assay type: ADME, organism-based; parameters: dose 3 mg/kg, route oral; settings: read-out: PPB (converted)
[9] = tested on: Brain; assay: Drug level in Lister Hooded rat assessed per gram of tissue at 0.3 mg/kg, ip; assay type: ADME, organism-based; parameters: dose 0.3 mg/kg, route intraperitoneal; settings: in vivo
Summary of the method: as §2

[10] = Clearance in Swiss Beagle dog at 0.25 mg/kg, iv and 0.5 mg/kg, po; assay type: ADME, organism-based, Canis lupus familiaris; settings: in vivo
Summary of the method: (§3)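 Male animals, n = 3 per species, given single iv and oral doses. Values are mean and range. Blood clearance is also expressed as % of liver blood flow, taken as (mL/min)/kg: rat 85, dog 31, minipig 30, cynomolgus monkey 44.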

[11] = Oral bioavailability in cynomolgus monkey at 1 mg/kg; assay type: ADME, organism-based, Macaca fascicularis; settings: in vivo
Summary of the method: as §1

[12] = tested on: Brain; assay: Drug level in Lister Hooded rat assessed per gram of tissue at 1 mg/kg, ip; assay type: ADME, organism-based; parameters: dose 1 mg/kg, route intraperitoneal; settings: in vivo
Summary of the method: as §2

[13] = AUC ( 0 to t) in rat at 3 mg/kg, po; assay type: ADME, organism-based, Plasma; parameters: dose 3 mg/kg, route oral; settings: plasma
[14] = Tmax in Sprague-Dawley rat at 3 mg/kg, po; assay type: ADME, organism-based; parameters: dose 3 mg/kg, route oral; settings: in vivo
Summary of the method: as §1

[15] = Half life in Gottingen minipig at 1 mg/kg, po; assay type: ADME, organism-based, Sus scrofa; parameters: dose 1 mg/kg, route oral; settings: pig, in vivo
[16] = Cmax in Sprague-Dawley rat at 3 mg/kg, po; assay type: ADME, organism-based; parameters: dose 3 mg/kg, route oral; settings: in vivo
[17] = tested on: Hepatocyte; assay: Intrinsic clearance in cryopreserved human hepatocytes assessed per gram of tissue; assay type: ADME, cell-based, Liver
Summary of the method: (§4)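 Cryopreserved hepatocytes at 70 000 cells/mL; intrinsic clearance expressed per gram of liver; single determination (human also n = 3).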

[18] = Clearance in Sprague-Dawley rat at 2.5 mg/kg, iv and 3 mg/kg, po; assay type: ADME, organism-based; settings: in vivo
Summary of the method: as §3

[19] = Kinetic solubility of the compound in phosphate buffered saline of pH 7.4; assay type: physicochemical
Summary of the method: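 Kinetic solubility: 10 mM DMSO stock, 5 μL diluted to 100 μL with pH 7.4 phosphate-buffered saline, equilibrated 1 h at room temperature, filtered, filtrate quantified by calibrated flow-injection chemiluminescent nitrogen detection.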

[20] = Intrinsic clearance in cryopreserved minipig hepatocytes assessed per gram of tissue; assay type: ADME, cell-based, Sus scrofa, Liver, Hepatocyte; settings: pig
Summary of the method: as §4

[21] = tested on: Sus scrofa; assay: Hepatic blood flow in Gottingen minipig at 0.5 mg/kg, iv and 1 mg/kg, po; assay type: ADME, organism-based, Liver; settings: pig, in vivo
Summary of the method: as §3

[22] = target: T1, Glutamate receptor 2 (Homo sapiens, UniProt P42262); assay: Allosteric modulation of human recombinant GluA2 receptor flip isoform expressed in HEK293 cells assessed as potentiation of glutamate-induced calcium influx by Fluo-4/FLIPR method; assay type: cell-based
T1 sequence (P42262 whole entry, canonical isoform): as the sequence (P19491 whole entry, canonical isoform) above, with T191M, A291T, G764R, P852A counted along it
Summary of the method: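 Stable GluA2 flip (unedited) cell line grown in DMEM/F12 with 10% FBS and seeded to confluence 2-3 days before use. Cells washed in HEPES buffer (pH 7.3) and loaded with 2 μM Fluo-4 AM for 60 min at room temperature. On FLIPR, compound was added 5 min before 100 μM glutamate. pEC50 and asymptotic maximum are relative to the maximal response to cyclothiazide, n ≥ 3.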

[23] = Intrinsic clearance in cryopreserved rhesus monkey hepatocytes assessed per gram of tissue; assay type: ADME, Macaca mulatta, Liver, Hepatocyte
[24] = tested on: Cynomolgus monkey; assay: Hepatic blood flow in cynomolgus monkey at 0.25 mg/kg, iv and 1 mg/kg, po; assay type: ADME, organism-based, Macaca fascicularis, Liver; settings: in vivo
Summary of the method: as §3

[25] = Tmax in Gottingen minipig at 1 mg/kg, po; assay type: ADME, organism-based, Sus scrofa; parameters: dose 1 mg/kg, route oral; settings: pig, in vivo
Summary of the method: as §1

[26] = Volume of distribution at steady state in Swiss Beagle dog at 0.25 mg/kg, iv and 0.5 mg/kg, po; assay type: ADME, organism-based, Canis lupus familiaris; settings: in vivo, read-out: Vdss
Summary of the method: as §1

[27] = in vivo; settings: rat, brain and blood, po, 3 mg/kg
[28] = tested on: Rattus norvegicus; assay: Hepatic blood flow in Sprague-Dawley rat at 2.5 mg/kg, iv and 3 mg/kg, po; assay type: ADME, organism-based, Liver; settings: in vivo
Summary of the method: as §3

[29] = target: T1, Glutamate receptor 2; assay: Allosteric modulation of human recombinant GluA2 receptor flip isoform expressed in HEK293 cells assessed as potentiation of glutamate-induced calcium influx by Fluo-4/FLIPR method relative to cyclothiazide; assay type: cell-based
Summary of the method: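 Stable GluA2 flip (unedited) cells seeded to confluence 2-3 days before assay; washed in HEPES buffer (145 NaCl, 5 KCl, 2 CaCl2, 1 MgCl2, 5.5 glucose, pH 7.3), loaded with 2 μM Fluo4-AM 60 min at room temperature. FLIPR dual addition: compound 5 min before 100 μM glutamate; fluorescence rise expressed against maximal cyclothiazide response, fitted pEC50 and Asym max; n ≥ 3.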

[30] = Oral bioavailability in Swiss Beagle dog at 0.5 mg/kg; assay type: ADME, organism-based, Canis lupus familiaris; settings: in vivo
Summary of the method: as §1

[31] = tested on: Canis familiaris; assay: Hepatic blood flow in Swiss Beagle dog at 0.25 mg/kg, iv and 0.5 mg/kg, po; assay type: ADME, organism-based, Canis lupus familiaris, Liver; settings: in vivo
Summary of the method: as §3

[32] = Clearance in Gottingen minipig at 0.5 mg/kg, iv and 1 mg/kg, po; assay type: ADME, organism-based, Sus scrofa; settings: pig, in vivo
Summary of the method: as §3

[33] = Cmax in Swiss Beagle dog at 0.5 mg/kg, po; assay type: ADME, organism-based, Canis lupus familiaris; parameters: dose 0.5 mg/kg, route oral; settings: in vivo
[34] = Tmax in cynomolgus monkey at 1 mg/kg, po; assay type: ADME, organism-based, Macaca fascicularis; parameters: dose 1 mg/kg, route oral; settings: in vivo
Summary of the method: as §1

[35] = Half life in Sprague-Dawley rat at 2.5 mg/kg, iv; assay type: ADME, organism-based; parameters: dose 2.5 mg/kg, route intravenous; settings: in vivo
Summary of the method: as §3

[36] = Half life in cynomolgus monkey at 0.25 mg/kg, iv; assay type: ADME, organism-based, Macaca fascicularis; parameters: dose 0.25 mg/kg, route intravenous; settings: in vivo
Summary of the method: as §3

SMILES: O=C(c1ccc(-n2nc(C(F)(F)F)c3c2CCCC3)cc1)N1CCCC1
- bioavailability [1]: 54%
- Vd [2]: 4.8 L/kg
- Activity [3]: 37%
- bioavailability [4]: 13%
- Drug uptake [5]: 542 ng/g
- logD [6]: 3
- Tmax [7]: 36 min
- fraction unbound [8]: 0.01
- Drug uptake [9]: 19 ng/g
- clearance [10]: 32 mL/min/kg
- bioavailability [11]: 2%
- Drug uptake [12]: 97 ng/g
- AUC(0-t) [13]: 472 ng·h/mL
- Tmax [14]: 30 min
- half-life [15]: 270 min
- Cmax [16]: 245 ng/mL
- CL [17]: 1.2 mL/min/g
- clearance [18]: 40 mL/min/kg
- solubility kinetic [19]: 133 µg/mL (≈ 366 µM)
- CL [20]: 7 mL/min/g
- QH [21]: 77%
- EC50 [22]: 10 µM
- CL [23]: > 50 mL/min/g
- QH [24]: 86%
- Tmax [25]: 30 min
- Vd [26]: 3.4 L/kg
- Kp [27]: 1.5
- QH [28]: 47%
- Activity [29]: 123%
- bioavailability [30]: 12%
- QH [31]: 100%
- clearance [32]: 23 mL/min/kg
- Cmax [33]: 14 ng/mL
- Tmax [34]: 60 min
- half-life [35]: 84 min
- half-life [36]: 30 min
